Data as given in ChEMBL document CHEMBL1134293, “Design of selective and soluble inhibitors of tumor necrosis factor-alpha converting enzyme (TACE)” (J Med Chem, 2001).
Values after ≈ are worked out from the molar mass of the structure shown.

What was measured:
[1] = target: Disintegrin and metalloproteinase domain-containing protein 17 (Homo sapiens, UniProt P78536); assay: Inhibition of TACE using scintillation proximity assay (SPA)
Stromelysin-1 = Stromelysin-1 (Homo sapiens, UniProt P08254); assay: Inhibition potency was determined by fluorescence-based peptide assay against matrix metalloprotease-3; set-up: species or system Escherichia coli
Method in brief: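 Full-length active MMP-3 expressed in E. coli, refolded 1 h in 200 mM NaCl, 50 mM Tris, 5 mM CaCl2, 10 μM ZnSO4, 0.01% Brij 35, pH 7.6, used at 5 nM in the same buffer. Preincubated 20 min at room temperature with inhibitor across eleven 3-fold dilutions, then fluorogenic Dnp-Pro-Cha-Gly-Cys(Me)-His-Ala-Lys(Nma)-NH2 added; product read at ex 343/em 450 nm; IC50 (nM).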

Interstitial collagenase = target: T1, Interstitial collagenase (Homo sapiens, UniProt P03956); assay: Inhibition potency was determined by fluorescence-based peptide assay against matrix metalloprotease-1; set-up: species or system Escherichia coli
T1 sequence (P03956 whole entry): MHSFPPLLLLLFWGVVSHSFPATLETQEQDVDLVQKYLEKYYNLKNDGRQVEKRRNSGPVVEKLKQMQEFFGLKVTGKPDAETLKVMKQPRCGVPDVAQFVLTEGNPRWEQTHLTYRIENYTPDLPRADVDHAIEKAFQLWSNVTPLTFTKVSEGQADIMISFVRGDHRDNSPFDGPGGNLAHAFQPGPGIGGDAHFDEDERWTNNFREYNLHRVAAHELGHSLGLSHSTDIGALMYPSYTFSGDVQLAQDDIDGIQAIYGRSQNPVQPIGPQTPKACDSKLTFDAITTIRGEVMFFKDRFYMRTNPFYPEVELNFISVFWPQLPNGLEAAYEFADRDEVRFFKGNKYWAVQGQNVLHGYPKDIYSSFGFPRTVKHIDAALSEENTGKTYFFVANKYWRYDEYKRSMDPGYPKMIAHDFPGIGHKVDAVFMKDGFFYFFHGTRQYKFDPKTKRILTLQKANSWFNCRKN
Method in brief: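 Recombinant MMP-1 catalytic domain expressed in E. coli, refolded 1 h in 200 mM NaCl, 50 mM Tris, 5 mM CaCl2, 10 μM ZnSO4, 0.01% Brij 35, pH 7.6, and assayed at 1.0 nM in the same buffer. Enzyme preincubated 20 min at room temperature with inhibitor (eleven-point 3-fold dilutions). Reaction started with fluorogenic Dnp-Pro-Cha-Gly-Cys(Me)-His-Ala-Lys(Nma)-NH2; ex 343/em 450 nm; IC50 (nM).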

[2] = target: Matrix metalloproteinase-9 (Homo sapiens, UniProt P14780); assay: Inhibition potency was determined by fluorescence-based peptide assay against matrix metalloprotease-9
Method in brief: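 Catalytic domain of proMMP-9 purified from baculovirus-infected T. ni cell media, 0.1 nM in 200 mM NaCl, 50 mM Tris, 5 mM CaCl2, 10 μM ZnSO4, 0.01% Brij 35, pH 7.6. Preincubated with inhibitor 20 min at room temperature; fluorogenic Dnp-Pro-Cha-Gly-Cys(Me)-His-Ala-Lys(Nma)-NH2 added; fluorescence ex 343/em 450 nm; eleven-point 3-fold dilutions give IC50 (nM).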

Mus musculus [3] = assay: Inhibition of soluble TNF-alpha production in LPS-Stimulated mice by administration of 40 mg/kg compound per orally; format: functional; conditions: route oral
Method in brief: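 Female C3H/hen mice gavaged at 40 mg/kg (5 mL/kg, homogenized suspension in 0.5% HPMC/0.1% Tween 80) 10 min before ip LPS 0.2 mg/kg in PBS. Killed at 90 min; vena cava plasma TNF-α by ELISA. Percent inhibition vs vehicle group, n = 7 each, 2-sided t-test.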

[4] = Solubility in simulated gastric fluid; format: physicochemical; conditions: read-out: S
Mus musculus [5] = assay: Inhibition of soluble TNF-alpha production in LPS-Stimulated mice by administration of 40 mg/kg compound subcutaneously; format: functional; conditions: sc, route subcutaneous
Method in brief: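 Female C3H/hen mice given 40 mg/kg sc (0.2 mL; DMSO stock into 0.9% NaCl/30% Trappsol HPB-20, final 1% DMSO) 10 min before ip LPS 0.2 mg/kg in PBS. Plasma from vena cava at 90 min, TNF-α by ELISA; percent inhibition vs vehicle controls, n = 7 per group, 2-sided t-test.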

Rattus norvegicus = species on record: Rattus norvegicus; assay: Inhibition of TNF alpha production in rat Zymosan inflammation model; format: functional
Method in brief: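 Male Lewis rats given single sc dose (50 mg/kg) as aqueous suspension in 5% EtOH, 5% propylene glycol, 10% Cremephore, 10% Molecusol (5 mL/kg), 10 min before intrapleural zymosan (0.5 mg in 0.25 mL H2O).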

Sequence of Disintegrin and metalloproteinase domain-containing protein 17 (P78536 whole entry, the tested form may be a part): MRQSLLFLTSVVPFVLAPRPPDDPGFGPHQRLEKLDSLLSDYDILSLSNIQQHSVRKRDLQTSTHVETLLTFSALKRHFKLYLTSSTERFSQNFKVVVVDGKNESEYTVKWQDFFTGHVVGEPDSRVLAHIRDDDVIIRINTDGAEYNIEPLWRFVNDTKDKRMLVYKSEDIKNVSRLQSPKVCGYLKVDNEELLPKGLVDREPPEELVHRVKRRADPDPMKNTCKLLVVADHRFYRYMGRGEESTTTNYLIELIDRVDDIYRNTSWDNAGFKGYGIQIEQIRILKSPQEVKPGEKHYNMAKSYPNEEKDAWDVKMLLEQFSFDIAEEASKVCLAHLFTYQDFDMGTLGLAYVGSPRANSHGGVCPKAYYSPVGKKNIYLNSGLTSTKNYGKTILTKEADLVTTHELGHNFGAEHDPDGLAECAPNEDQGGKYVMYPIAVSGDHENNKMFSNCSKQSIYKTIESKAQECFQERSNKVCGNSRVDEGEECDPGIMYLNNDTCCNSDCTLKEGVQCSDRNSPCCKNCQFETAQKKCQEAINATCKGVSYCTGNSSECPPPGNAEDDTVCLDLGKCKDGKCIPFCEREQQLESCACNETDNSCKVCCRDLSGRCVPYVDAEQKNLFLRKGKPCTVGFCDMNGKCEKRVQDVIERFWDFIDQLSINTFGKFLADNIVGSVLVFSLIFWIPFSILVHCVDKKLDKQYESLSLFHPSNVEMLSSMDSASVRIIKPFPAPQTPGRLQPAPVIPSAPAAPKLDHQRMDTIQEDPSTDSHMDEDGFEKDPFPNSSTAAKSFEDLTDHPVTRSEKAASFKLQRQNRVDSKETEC
Sequence of Stromelysin-1 (P08254 whole entry): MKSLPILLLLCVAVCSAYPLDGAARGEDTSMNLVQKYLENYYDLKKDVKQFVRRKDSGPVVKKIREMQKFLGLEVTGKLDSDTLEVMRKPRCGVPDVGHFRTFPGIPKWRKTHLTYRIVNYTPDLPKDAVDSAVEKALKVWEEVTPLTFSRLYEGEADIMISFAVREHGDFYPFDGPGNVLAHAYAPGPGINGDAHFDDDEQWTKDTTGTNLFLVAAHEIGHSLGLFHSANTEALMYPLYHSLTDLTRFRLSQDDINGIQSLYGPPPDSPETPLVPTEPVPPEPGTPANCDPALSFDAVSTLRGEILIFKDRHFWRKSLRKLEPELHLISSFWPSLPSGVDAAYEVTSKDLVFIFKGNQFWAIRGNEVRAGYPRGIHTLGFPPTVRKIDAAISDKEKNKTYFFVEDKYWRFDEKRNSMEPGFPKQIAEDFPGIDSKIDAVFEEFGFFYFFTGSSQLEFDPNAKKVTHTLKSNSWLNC
Sequence of Matrix metalloproteinase-9 (P14780 whole entry, the tested form may be a part): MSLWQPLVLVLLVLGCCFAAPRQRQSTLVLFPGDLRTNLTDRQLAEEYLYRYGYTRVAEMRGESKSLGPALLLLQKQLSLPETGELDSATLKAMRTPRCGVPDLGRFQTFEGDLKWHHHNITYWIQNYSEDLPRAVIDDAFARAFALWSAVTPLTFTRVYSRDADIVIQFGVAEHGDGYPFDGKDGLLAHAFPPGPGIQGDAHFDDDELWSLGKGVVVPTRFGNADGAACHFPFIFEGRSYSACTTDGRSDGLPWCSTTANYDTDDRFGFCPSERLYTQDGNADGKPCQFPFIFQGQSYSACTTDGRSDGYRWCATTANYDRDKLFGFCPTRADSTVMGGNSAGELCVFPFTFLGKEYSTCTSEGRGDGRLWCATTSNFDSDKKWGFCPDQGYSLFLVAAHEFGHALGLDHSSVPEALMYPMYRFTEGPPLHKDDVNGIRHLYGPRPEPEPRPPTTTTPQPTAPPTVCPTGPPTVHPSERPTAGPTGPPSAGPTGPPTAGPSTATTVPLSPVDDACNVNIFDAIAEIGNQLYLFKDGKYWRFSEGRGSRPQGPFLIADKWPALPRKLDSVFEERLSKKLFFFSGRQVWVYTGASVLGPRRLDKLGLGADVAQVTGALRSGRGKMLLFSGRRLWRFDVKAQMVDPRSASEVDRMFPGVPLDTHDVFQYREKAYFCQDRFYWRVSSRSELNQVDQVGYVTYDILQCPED

## CCC[C@@H]([C@@H](Cc1ccc(C)s1)C(=O)N[C@@H](CCC/N=C(/N)NS(=O)(=O)c1ccccn1)C(=O)Nc1nccs1)N(O)C=O
[1]
  IC50: 11 nM
Stromelysin-1
  IC50: 218 nM
Interstitial collagenase
  IC50: > 2700 nM
[2]
  IC50: 379 nM

## CCC[C@@H]([C@@H](CC(C)C)C(=O)N[C@@H](CCC/N=C(/N)NS(=O)(=O)c1ccccn1)C(=O)Nc1nccs1)N(O)C=O
[1]
  IC50: 6 nM
Mus musculus [3]
  inhibition in vivo at 40 mg/kg: -28%
Stromelysin-1
  IC50: 84 nM
Interstitial collagenase
  IC50: 76 nM
[2]
  IC50: 43 nM

## N/C(=N/CCC[C@H](NC(=O)[C@H](CC1CCCCC1)[C@H](CCC(F)(F)F)N(O)C=O)C(=O)Nc1nccs1)N[N+](=O)[O-]
[1]
  IC50: 5 nM
Mus musculus [3]
  inhibition in vivo at 40 mg/kg: -24%
Stromelysin-1
  IC50: 214 nM
Interstitial collagenase
  IC50: 110 nM
[4]
  solubility: 54 µg/mL (≈ 88.7 µM)
Mus musculus [5]
  inhibition in vivo at 40 mg/kg: 73%
[2]
  IC50: 49 nM

## CC(C)C[C@@H](C(=O)N[C@H](C(=O)Nc1nccs1)[C@H](C)CC/N=C(/N)NS(C)(=O)=O)[C@H](C(C)C)N(O)C=O
[1]
  IC50: 35 nM
Mus musculus [3]
  inhibition in vivo at 40 mg/kg: 7%
Stromelysin-1
  IC50: 49 nM
Interstitial collagenase
  IC50: 8.1 nM
[2]
  IC50: 12 nM

## CCC[C@@H]([C@@H](Cc1ccc(C)s1)C(=O)N[C@@H](CCC/N=C(/N)N[N+](=O)[O-])C(=O)Nc1nccs1)N(O)C=O
Stromelysin-1
  IC50: 79 nM
Interstitial collagenase
  IC50: > 2500 nM
[2]
  IC50: 190 nM

## CC1CCC(C[C@@H](C(=O)N[C@@H](CCC/N=C(/N)N[N+](=O)[O-])C(=O)Nc2nccs2)[C@H](C(C)C)N(O)C=O)CC1 (stereo partly drawn)
Mus musculus [3]
  inhibition in vivo at 40 mg/kg: -6%
Stromelysin-1
  IC50: 76 nM
Interstitial collagenase
  IC50: 85 nM
[4]
  solubility: 210 µg/mL (≈ 369 µM)
Mus musculus [5]
  inhibition in vivo at 40 mg/kg: 71%
[2]
  IC50: 35 nM

## CC(C)C[C@@H](C(=O)N[C@H](C(=O)Nc1nccs1)[C@H](C)CC/N=C(/N)N[N+](=O)[O-])[C@H](C)N(O)C=O
[1]
  IC50: 7 nM
Mus musculus [3]
  inhibition in vivo at 40 mg/kg: -2%
Stromelysin-1
  IC50: 273 nM
Interstitial collagenase
  IC50: 38 nM
[4]
  solubility: > 850 µg/mL
[2]
  IC50: 19 nM

## CC(C)C[C@@H](C(=O)N[C@H](C(=O)Nc1nccs1)[C@H](C)CC/N=C(/N)NS(C)(=O)=O)[C@H](C)N(O)C=O
[1]
  IC50: 12 nM
Mus musculus [3]
  inhibition in vivo at 40 mg/kg: -3%
Stromelysin-1
  IC50: 169 nM
Interstitial collagenase
  IC50: 18 nM
[4]
  solubility: > 2130 µg/mL
[2]
  IC50: 8.5 nM

## CC(C)C[C@@H](C(=O)N[C@@H](CCC/N=C(/N)NS(C)(=O)=O)C(=O)Nc1nccs1)[C@H](C(C)C)N(O)C=O
[1]
  IC50: 42 nM
Stromelysin-1
  IC50: 62 nM
Interstitial collagenase
  IC50: 21 nM
[2]
  IC50: 22 nM

## NC(=NCCC[C@H](NC(=O)[C@H](CC1CCCCC1)[C@H](C1CC1)N(O)C=O)C(=O)Nc1nccs1)N[N+](=O)[O-]
[1]
  IC50: 22 nM
Mus musculus [3]
  inhibition in vivo at 40 mg/kg: -3%
Stromelysin-1
  IC50: 1490 nM
Interstitial collagenase
  IC50: 144 nM
[4]
  solubility: 920 µg/mL (≈ 1660 µM)
Mus musculus [5]
  inhibition in vivo at 40 mg/kg: 56%
[2]
  IC50: 602 nM

## CC1CCC(C[C@@H](C(=O)N[C@@H](CCCN=C(N)NS(=O)(=O)c2ccccn2)C(=O)Nc2nccs2)[C@H](C(C)C)N(O)C=O)CC1 (stereo partly drawn)
[1]
  IC50: 16 nM
Mus musculus [3]
  inhibition in vivo at 40 mg/kg: -9%
Stromelysin-1
  IC50: 115 nM
Interstitial collagenase
  IC50: 96 nM
[2]
  IC50: 71 nM

## CCC[C@@H]([C@@H](CC(C)C)C(=O)N[C@@H](CCCN=C(N)NS(C)(=O)=O)C(=O)Nc1nccs1)N(O)C=O
[1]
  IC50: 7.9 nM
Stromelysin-1
  IC50: 122 nM
Interstitial collagenase
  IC50: 100 nM
[4]
  solubility: > 1130 µg/mL
[2]
  IC50: 51 nM

## CCC[C@@H]([C@@H](CC(C)C)C(=O)N[C@H](C(=O)Nc1nccs1)[C@H](C)CC/N=C(/N)N[N+](=O)[O-])N(O)C=O
[1]
  IC50: 5 nM
Mus musculus [3]
  inhibition in vivo at 40 mg/kg: -10%
Stromelysin-1
  IC50: 47 nM
Interstitial collagenase
  IC50: 24 nM
[2]
  IC50: 13 nM

## CC(C)C[C@@H](C(=O)N[C@H](C(=O)Nc1nccs1)[C@H](C)CC/N=C(/N)NS(C)(=O)=O)[C@H](CCC(F)(F)F)N(O)C=O
[1]
  IC50: 8 nM
Mus musculus [3]
  inhibition in vivo at 40 mg/kg: -5%
Stromelysin-1
  IC50: 17 nM
Interstitial collagenase
  IC50: 52 nM
[2]
  IC50: 22 nM

## CCC[C@@H]([C@@H](CC1CCC(C)CC1)C(=O)N[C@@H](CCC/N=C(/N)N[N+](=O)[O-])C(=O)Nc1nccs1)N(O)C=O (stereo partly drawn)
[1]
  IC50: 9 nM
Mus musculus [3]
  inhibition in vivo at 40 mg/kg: -19%
Stromelysin-1
  IC50: 200 nM
Interstitial collagenase
  IC50: 188 nM
[4]
  solubility: 160 µg/mL (≈ 281 µM)
Mus musculus [5]
  inhibition in vivo at 40 mg/kg: 64%
[2]
  IC50: 115 nM

## CCC[C@@H]([C@@H](CC(C)C)C(=O)N[C@@H](CCC/N=C(/N)N[N+](=O)[O-])C(=O)Nc1nccs1)N(O)C=O
Mus musculus [3]
  inhibition in vivo at 40 mg/kg: -29%
Rattus norvegicus
  Inhibition: 30%
Stromelysin-1
  IC50: 31 nM
Interstitial collagenase
  IC50: 34 nM
[4]
  solubility: > 1600 µg/mL
Mus musculus [5]
  inhibition in vivo at 40 mg/kg: 96%
[2]
  IC50: 13 nM

## CCC[C@@H]([C@@H](CC1CCC(C)CC1)C(=O)N[C@@H](CCCN=C(N)NS(=O)(=O)c1ccccn1)C(=O)Nc1nccs1)N(O)C=O (stereo partly drawn)
[1]
  IC50: 6 nM
Stromelysin-1
  IC50: 282 nM
Interstitial collagenase
  IC50: 133 nM
[4]
  solubility: 160 µg/mL (≈ 241 µM)
[2]
  IC50: 143 nM

## CCC[C@@H]([C@@H](CC1CCCCC1)C(=O)N[C@@H](CCC/N=C(/N)N[N+](=O)[O-])C(=O)Nc1nccs1)N(O)C=O
[1]
  IC50: 8 nM
Mus musculus [3]
  inhibition in vivo at 40 mg/kg: -27%
Stromelysin-1
  IC50: 203 nM
Interstitial collagenase
  IC50: 108 nM
[4]
  solubility: 330 µg/mL (≈ 595 µM)
Mus musculus [5]
  inhibition in vivo at 40 mg/kg: 72%
[2]
  IC50: 55 nM

## CCC[C@@H]([C@@H](CC(C)C)C(=O)N[C@H](C(=O)Nc1nccs1)[C@H](C)CCN=C(N)NS(C)(=O)=O)N(O)C=O
[1]
  IC50: 6 nM
Mus musculus [3]
  inhibition in vivo at 40 mg/kg: 28%
Stromelysin-1
  IC50: 156 nM
Interstitial collagenase
  IC50: 57 nM
[2]
  IC50: 48 nM

## CC(C)C[C@@H](C(=O)N[C@@H](CCC/N=C(/N)N[N+](=O)[O-])C(=O)Nc1nccs1)[C@H](Cc1ccccc1)N(O)C=O
Stromelysin-1
  IC50: 31 nM
Interstitial collagenase
  IC50: 26 nM
[2]
  IC50: 11 nM

## CC1CCC(C[C@@H](C(=O)N[C@@H](CCCN=C(N)NS(C)(=O)=O)C(=O)Nc2nccs2)[C@H](C(C)C)N(O)C=O)CC1 (stereo partly drawn)
[1]
  IC50: 14 nM
Mus musculus [3]
  inhibition in vivo at 40 mg/kg: 32%
Stromelysin-1
  IC50: 155 nM
Interstitial collagenase
  IC50: 122 nM
[4]
  solubility: 1400 µg/mL (≈ 2330 µM)
[2]
  IC50: 89 nM
